Experimental data gathered from unrelated publications.
Lines come from different studies, so protocols differ.
Effect on: metabolic stability

Structure (SMILES)	species	sample	concentration	notes	quantity	result
Cc1ccc(Cn2cc(C(=O)NN)c(=O)c3cc(Oc4ccccc4)ccc32)cc1	male CD-1 mouse	liver microsomes	1 µM		microsomal CLint	< 11.6 µL/min/mg
CC1(CN)CCN(c2cnc3c(Sc4ccncc4Cl)n[nH]c3n2)CC1	mouse	liver microsomes			scaled CLint	8.71 mL/min/kg
CCOc1ccc2ccc(=O)oc2c1	male CD-1 mouse	hepatocytes	1 µM		hepatocyte CLint	> 46.2 µL/min/10⁶ cells
O=c1ccc2ccc(O)cc2o1	mouse	liver microsomes			scaled CLint	3050 mL/min/kg
O=c1ccc2cc(O)ccc2o1	mouse	liver microsomes			microsomal CLint	170 µL/min/mg
CCN(CCN)c1ccc(Nc2cc(NC3CC3)n3ncc(C#N)c3n2)cc1-n1cnnc1	male CD-1 mouse	hepatocytes	1 µM	serum-free	scaled CLint	< 32 mL/min/kg
CC(C)Oc1ccc(S(=O)(=O)c2ccc(Oc3cc(OCC(N)=O)c(C(=O)C(Cl)Cl)cc3[N+](=O)[O-])cc2)cc1	mouse	liver microsomes			microsomal CLint	197 µL/min/mg
O=C(O)Cc1ccccc1Nc1c(Cl)cccc1Cl	mouse	liver microsomes			scaled CLint	90.3 mL/min/kg
